Test [1] concerns SUM-159-PT. The experiment in a line: Anticancer activity against human SUM159 cells assessed as effect on RFP+/BFP+ cell ratio upto 100 uM after 72 hrs by ALDEFLUOR staining based flow cytometric analysis. The class given is functional. In general terms: A flow cytometer gives signals particle by particle.
For test [2], the system named is Breast cancer cell line. The experiment in a line: Synergistic antitumor activity against human CRCM404 negative breast cancer cells xenografted in NSG mouse model of PDX assessed as reduction metastasis formation in lung at 50 mg/kg, ip 5 out of 7 for 2 weeks cotreated with salinomycin. The class given is functional, organism-based. In outline:
(§1)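 Luciferase-expressing PDX cells sorted H2Kd⁻ and viable, 100,000 in 100 μl PBS injected in NSG tail vein. From the next day, salinomycin 3 mg/kg i.p. daily and/or JQ1 50 mg/kg i.p. 5 of 7 days for 2 weeks. Lungs and liver imaged by bioluminescence after i.p. luciferin 30 mg/kg; normalised photon flux; 10 mice/group; Wilcoxon test.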
On the technique in general: A xenograft is tissue or cells of one species grown in another, often human tumour cells in immunodeficient mice.

In test [3] the test system is Breast cancer cell line. The experiment in a line: Synergistic apoptosis activity in patient-derived breast cancer cells orthotopically xenografted in NSG mouse model of PDX assessed as increase in cleaved caspase-3 at 50 mg/kg, ip 5 out of 7 for 2 weeks cotreated with salinomycin by Immunostaining analysis. Conditions: Homo sapiens. Format: functional, organism-based. In outline: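 Paraffin sections of treated PDX tumours deparaffinised and subjected to antigen retrieval in citrate buffer pH 6. Peroxidase staining with ready-to-use Ki67 or cleaved caspase-3 antibody, DAB substrate, haematoxylin counterstain. Proportion of positive cells quantified; n = 3; t-test.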

Test [4] deals with Breast cancer cell line. The experiment in a line: Antitumor activity against patient-derived breast cancer cells orthotopically xenografted in NSG mouse model of PDX assessed as reduction in Ki67 cells at 50 mg/kg, ip 5 out of 7 for 2 weeks by Immunostaining analysis. The class given is functional, organism-based. Conditions: Homo sapiens. In outline: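 Paraffin sections of PDX tumours from 2-week-treated mice. Citrate pH 6 antigen retrieval, then Ki67 immunoperoxidase staining with DAB and haematoxylin counterstain. Proportion of Ki67+ cells quantified; n = 3; t-test.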

The test system of test [5] is SUM-159-PT. The experiment in a line: Synergistic anticancer activity against human SUM159 cells expressing BFP assessed as reduction in ALDHbr cell 50 nM in presence of salinomycin by LSR2 cytometer analysis. The class given is functional.
The subject of test [6] is Breast cancer cell line. The experiment in a line: Antitumor activity against human CRCM494 negative breast cancer cells orthotopically xenografted in NSG mouse model of PDX assessed as reduction in tumor volume at 50 mg/kg, ip 5 out of 7 for 2 weeks. The class given is functional, organism-based. In outline:
(§2)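 Chemo-naïve triple-negative PDX cells injected at 100,000 per fat pad, two fat pads per NSG mouse. At ~80 mm³ tumours, mice received i.p. 3 mg/kg daily for 14 days or 50 mg/kg 5 of 7 days for 2 weeks; placebo was DMSO/HPCD 10% (1:9). Five mice (10 tumours) per group. Tumour growth monitored; after 2 weeks tumours dissociated, mouse cells excluded via anti-H2Kd, ALDHbr measured by ALDEFLUOR flow cytometry and normalised to vehicle.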

The subject of test [7] is Breast cancer cell line. The experiment in a line: Synergistic antitumor activity against human reimplanted CRCM494 negative breast cancer cells orthotopically xenografted in NSG mouse model of PDX assessed as reduction tumor volume at 50 mg/kg, ip 5 out of 7 for 2 weeks cotreated with salinomycin by limiting dilation analysis. Format: functional, organism-based.
In test [8] the test system is SUM-159-PT. The experiment in a line: Anticancer activity against human SUM159 cells assessed as decrease in secondary tumor sphere formation incubated for 72 hrs by Extreme limiting dilution analysis. Format: functional, cell-based. In outline: (§3)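 Cells drug-treated in adherent culture for 72 h, then plated as single cells in ultra-low attachment 96-well plates in serum-free mammary epithelium basal medium. Plating at 25/10/5/3/2/1 cells per well, 18–36 wells per condition. Wells with ≥1 sphere after 10 days scored positive. Secondary spheres were made by dissociating primary spheres. Frequency by ELDA; n = 4; pairwise chi-square test.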

For test [9], the system named is Breast cancer cell line. Kind of test: Antitumor activity against human CRCM494 negative breast cancer cells orthotopically xenografted in NSG mouse model of PDX assessed as reduction ALDHbr cells at 50 mg/kg, ip 5 out of 7 for 2 weeks by LSR2 cytometer analysis. Format: functional, organism-based. The essentials: as §2
For test [10], the system named is SUM-159-PT. Kind of test: Anticancer activity against human SUM159 cells assessed as decrease in primary tumor sphere formation incubated for 72 hrs by Extreme limiting dilution analysis. The class given is functional, cell-based. The essentials:
as §3

For test [11], the system named is Breast cancer cell line. Kind of test: Synergistic antitumor activity against human CRCM434 negative breast cancer cells xenografted in NSG mouse model of PDX assessed as reduction metastasis formation in liver at 50 mg/kg, ip 5 out of 7 for 2 weeks cotreated with salinomycin. The class given is functional, organism-based. In outline:
as §1

The test system of test [12] is SUM-159-PT. Kind of test: Synergistic anticancer activity against human SUM159 cells expressing BFP assessed as reduction in ALDHbr cell at 5 to 500 nM in presence of salinomycin by LSR2 cytometer analysis. Conditions: dose 5-500 nM. Format: functional, cell-based.
Test [13] concerns Breast cancer cell line. The experiment in a line: Antitumor activity against human CRCM404 negative breast cancer cells orthotopically xenografted in NSG mouse model of PDX assessed as reduction ALDHbr cells at 50 mg/kg, ip 5 out of 7 for 2 weeks by LSR2 cytometer analysis. Format: functional, organism-based. In outline:
as §2

Test [14] has as its system SUM-159-PT. The experiment in a line: Synergistic anticancer activity against human SUM159 cells assessed as decrease in docetaxel induced ALDHbr cells at 62 nM in presence of salinomycin by LSR2 cytometer analysis. The class given is functional, cell-based. The essentials:
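SUM159 or SUM149 cells treated 72 h in adherent conditions; docetaxel combined with other drugs at 2 nM; combination doses chosen from synergy distributions (Sal/JQ1 62 nM/62 nM). ALDEFLUOR staining with DEAB control, flow cytometry on LSR2. n = 8; Student's t-test; mean ± SD.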

Another test deals with SUM149PT. The experiment in a line: Antitumor activity against human SUM149 cells assessed as K-score by measuring ALDHbr cells by LSR2 cytometer. The class given is functional. The essentials:
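Cell lines exposed for 72 h in adherent culture to a range of concentrations centred on the MTS-derived IC50. ALDHbr proportion measured by ALDEFLUOR flow cytometry (LSR2). K-score is the linear regression coefficient, on log10-transformed doses, between the untreated condition and the dose predicted to give a 50% decrease or increase in ALDHbr proportion versus control.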

The subject of test [15] is Breast cancer cell line. The experiment in a line: Antitumor activity against human CRCM434 negative breast cancer cells orthotopically xenografted in NSG mouse model of PDX assessed as reduction ALDHbr cells at 50 mg/kg, ip 5 out of 7 for 2 weeks by LSR2 cytometer analysis. Format: functional, organism-based. The essentials:
as §2

In test [16] the test system is SUM-159-PT. Kind of test: Anticancer activity against human SUM159 cells expressing BFP assessed as reduction in ALDHbr cell at 5 to 500 nM by LSR2 cytometer analysis. Conditions: dose 5-500 nM. Format: functional, cell-based.

Molecules are shown by their SMILES. Calls of active or inactive are those of the source. No cut-off for these calls is given here.

Consider `Cc1sc2c(c1C)C(c1ccc(Cl)cc1)=N[C@@H](CC(=O)OC(C)(C)C)c1nnc(C)n1-2`, for which the outcome in the test on SUM-159-PT [1] and in the test with Breast cancer cell line [3] was inactive. The result with Breast cancer cell line [2], in the test on Breast cancer cell line [4], in the test on Breast cancer cell line [6], with Breast cancer cell line [7], in the test with SUM-159-PT [8] and in the test on Breast cancer cell line [9] was Active. Further, the outcome with SUM-159-PT [10], in the test with Breast cancer cell line [11], with SUM-159-PT [12], with Breast cancer cell line [13], with SUM-159-PT [14] and in the test with Breast cancer cell line [15] was Active. In addition, the outcome in the test on SUM-159-PT [16] was Active. The “fold change (FC)” value with SUM-159-PT [5] stood at 4. Moreover, in the test with SUM149PT, the Activity is -0.13.

Values taken from ChEMBL document CHEMBL5712908, “A genome-wide RNAi screen reveals essential therapeutic targets of breast cancer stem cells” (2019).
